Measurements published in ChEMBL document CHEMBL3045579, “Herbicidal activity of cineole derivatives” (2010).
Activity calls are given as the source filed them. The rule behind the calls is not given here.

test system: Radish; assay: Pre-emergence herbicidal activity against Raphanus sativus var.Long scarlet (radish) seeds assessed as seed germination at 0.1 mol/l at 25 degC after 72 hr by laboratory-based agar medium bioassay relative to 1,8-Cineole; format: functional
In short: (§1)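 Agar-plate assay as above: compound in organic solvent evaporated onto Ca/B water agar, 10 seeds × 5 dishes, 72 h at 25 °C in light. Germination, root length or shoot length at 0.1 mol L^-1 expressed relative to 1,8-cineole.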

SMILES | inhibition
O=C(O)c1ccccc1 [BENZOIC ACID] | Active
CCCC(=O)O [BUTYRIC ACID] | Active
CCCCCC(=O)O [HEXANOATE] | Active

test system: Lolium rigidum; assay: Pre-emergence herbicidal activity against Lolium rigidum seeds assessed as concentration required to suppress shoot growth at 25 degC after 72 hr by laboratory-based agar medium bioassay; format: functional

SMILES | Activity [mol/L]
O=C(O)c1ccccc1 [BENZOIC ACID] | 0.0001
CCCC(=O)O [BUTYRIC ACID] | 0.1
CCCCCC(=O)O [HEXANOATE] | 0.0001

test system: Radish; assay: Pre-emergence herbicidal activity against Raphanus sativus var.Long scarlet (radish) seeds assessed as shoot length at 0.1 mol/l at 25 degC after 72 hr by laboratory-based agar medium bioassay relative to 1,8-Cineole; format: functional; in short: as §1

SMILES | inhibition
O=C(O)c1ccccc1 [BENZOIC ACID] | Active
CCCC(=O)O [BUTYRIC ACID] | Active
CCCCCC(=O)O [HEXANOATE] | Active

test system: Lolium rigidum; assay: Pre-emergence herbicidal activity against Lolium rigidum seeds assessed as root length at 0.1 mol/l at 25 degC after 72 hr by laboratory-based agar medium bioassay relative to control; format: functional
In short: (§2)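 Solutions tested at 1 to 1 × 10^-4 mol L^-1. 10 seeds/dish, 5 randomized replicate dishes angled ~70°. Incubated 72 h at 25 °C in light. Solvent and no-solvent controls. Germination, root length and shoot length recorded.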

SMILES | Activity [%]
O=C(O)c1ccccc1 [BENZOIC ACID] | 0
CCCC(=O)O [BUTYRIC ACID] | 0
CCCCCC(=O)O [HEXANOATE] | 0

test system: Lolium rigidum; assay: Pre-emergence herbicidal activity against Lolium rigidum seeds assessed as concentration required to suppress root growth at 25 degC after 72 hr by laboratory-based agar medium bioassay; format: functional

SMILES | Activity [mol/L]
O=C(O)c1ccccc1 [BENZOIC ACID] | 0.0001
CCCC(=O)O [BUTYRIC ACID] | 0.01
CCCCCC(=O)O [HEXANOATE] | 0.0001

test system: Lolium rigidum; assay: Pre-emergence herbicidal activity against Lolium rigidum seeds assessed as seed germination at 0.1 mol/l at 25 degC after 72 hr by laboratory-based agar medium bioassay relative to control; format: functional; in short: as §2

SMILES | Activity [%]
O=C(O)c1ccccc1 [BENZOIC ACID] | 0
CCCC(=O)O [BUTYRIC ACID] | 0
CCCCCC(=O)O [HEXANOATE] | 0

test system: Radish; assay: Pre-emergence herbicidal activity against Raphanus sativus var.Long scarlet (radish) seeds assessed as seed germination at 0.1 mol/l at 25 degC after 72 hr by laboratory-based agar medium bioassay relative to control; format: functional; in short: as §2

SMILES | Activity [%]
O=C(O)c1ccccc1 [BENZOIC ACID] | 0
CCCC(=O)O [BUTYRIC ACID] | 0
CCCCCC(=O)O [HEXANOATE] | 0

test system: Radish; assay: Pre-emergence herbicidal activity against Raphanus sativus var.Long scarlet (radish) seeds assessed as concentration required to suppress root growth at 25 degC after 72 hr by laboratory-based agar medium bioassay; format: functional

SMILES | Activity [mol/L]
O=C(O)c1ccccc1 [BENZOIC ACID] | 0.01
CCCC(=O)O [BUTYRIC ACID] | 0.01
CCCCCC(=O)O [HEXANOATE] | 0.001

test system: Lolium rigidum; assay: Pre-emergence herbicidal activity against Lolium rigidum seeds assessed as root length at 0.1 mol/l at 25 degC after 72 hr by laboratory-based agar medium bioassay relative to 1,8-Cineole; format: functional; in short: as §1

SMILES | inhibition
O=C(O)c1ccccc1 [BENZOIC ACID] | Active
CCCC(=O)O [BUTYRIC ACID] | Active
CCCCCC(=O)O [HEXANOATE] | Active

test system: Radish; assay: Pre-emergence herbicidal activity against Raphanus sativus var.Long scarlet (radish) seeds assessed as concentration required to suppress shoot growth at 25 degC after 72 hr by laboratory-based agar medium bioassay; format: functional

SMILES | Activity [mol/L]
O=C(O)c1ccccc1 [BENZOIC ACID] | 0.01
CCCC(=O)O [BUTYRIC ACID] | 0.01
CCCCCC(=O)O [HEXANOATE] | 0.1

test system: Lolium rigidum; assay: Pre-emergence herbicidal activity against Lolium rigidum seeds assessed as shoot length at 0.1 mol/l at 25 degC after 72 hr by laboratory-based agar medium bioassay relative to control; format: functional; in short: as §2

SMILES | Activity [%]
O=C(O)c1ccccc1 [BENZOIC ACID] | 0
CCCC(=O)O [BUTYRIC ACID] | 0
CCCCCC(=O)O [HEXANOATE] | 0

test system: Lolium rigidum; assay: Pre-emergence herbicidal activity against Lolium rigidum seeds assessed as seed germination at 0.1 mol/l at 25 degC after 72 hr by laboratory-based agar medium bioassay relative to 1,8-Cineole; format: functional; in short: as §1

SMILES | inhibition
O=C(O)c1ccccc1 [BENZOIC ACID] | Active
CCCC(=O)O [BUTYRIC ACID] | Active
CCCCCC(=O)O [HEXANOATE] | Active

test system: Radish; assay: Pre-emergence herbicidal activity against Raphanus sativus var.Long scarlet (radish) seeds assessed as shoot length at 0.1 mol/l at 25 degC after 72 hr by laboratory-based agar medium bioassay relative to control; format: functional; in short: as §2

SMILES | Activity [%]
O=C(O)c1ccccc1 [BENZOIC ACID] | 0
CCCC(=O)O [BUTYRIC ACID] | 0
CCCCCC(=O)O [HEXANOATE] | 0

test system: Lolium rigidum; assay: Pre-emergence herbicidal activity against Lolium rigidum seeds assessed as shoot length at 0.1 mol/l at 25 degC after 72 hr by laboratory-based agar medium bioassay relative to 1,8-Cineole; format: functional; in short: as §1

SMILES | inhibition
O=C(O)c1ccccc1 [BENZOIC ACID] | Active
CCCC(=O)O [BUTYRIC ACID] | Active
CCCCCC(=O)O [HEXANOATE] | Active

test system: Radish; assay: Pre-emergence herbicidal activity against Raphanus sativus var.Long scarlet (radish) seeds assessed as root length at 0.1 mol/l at 25 degC after 72 hr by laboratory-based agar medium bioassay relative to 1,8-Cineole; format: functional; in short: as §1

SMILES | inhibition
O=C(O)c1ccccc1 [BENZOIC ACID] | Active
CCCC(=O)O [BUTYRIC ACID] | Active
CCCCCC(=O)O [HEXANOATE] | Active

test system: Lolium rigidum; assay: Pre-emergence herbicidal activity against Lolium rigidum seeds assessed as concentration required to suppress seed germination at 25 degC after 72 hr by laboratory-based agar medium bioassay; format: functional

SMILES | Activity [mol/L]
O=C(O)c1ccccc1 [BENZOIC ACID] | 0.01
CCCC(=O)O [BUTYRIC ACID] | 0.01
CCCCCC(=O)O [HEXANOATE] | 0.01

test system: Radish; assay: Pre-emergence herbicidal activity against Raphanus sativus var.Long scarlet (radish) seeds assessed as concentration required to suppress seed germination at 25 degC after 72 hr by laboratory-based agar medium bioassay; format: functional

SMILES | Activity [mol/L]
O=C(O)c1ccccc1 [BENZOIC ACID] | 0.1
CCCC(=O)O [BUTYRIC ACID] | 0.1
CCCCCC(=O)O [HEXANOATE] | 0.1

test system: Radish; assay: Pre-emergence herbicidal activity against Raphanus sativus var.Long scarlet (radish) seeds assessed as root length at 0.1 mol/l at 25 degC after 72 hr by laboratory-based agar medium bioassay relative to control; format: functional; in short: as §2

SMILES | Activity [%]
O=C(O)c1ccccc1 [BENZOIC ACID] | 0
CCCC(=O)O [BUTYRIC ACID] | 0
CCCCCC(=O)O [HEXANOATE] | 0
